Measured values: the RNAGym collection of RNA variant scans (doi:10.1002/anie.201605470)

B1: Osa-1-4 twister ribozyme (parent)
chain: CCGCCUAACACUGCCAAUGCCGGUCCCAAGCCCGGAUAAAAGUGGAGGGGGCGG

Variants of: B1
Test: self-cleavage, relative activity (ratio to wild type); higher = more cleavage; co-transcriptional
In short: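 The 48 positions downstream of the cleavage site in a 54-nucleotide Oryza sativa twister ribozyme template were synthesised at 97 % wild-type base and 1 % of each other base. The template was transcribed in vitro at 37 °C for 2 h, with self-cleavage allowed during transcription. Reads with or without upstream sequence after deep sequencing marked cleavage status, and relative activity is fraction cleaved normalised to wild type.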
CCGCCUAACACUGCCAAUGCCGGUCCCAAGCCCGGAUAGAAGUGGAGCGGGCGG [A39G G48C] showed a self-cleavage of 0.08.
Work on CCGCCUAACACUGCCAAUGCCGGUCCCAAGCCCGGAUAGAAGUGGAGAGGGCGG [A39G G48A] yielded a self-cleavage of 0.1.
CCGCCUAACACUGCCAAUGCCGGUCCCAAGCCCGGAUAGAAGUGGAGUGGGCGG [A39G G48U] showed a self-cleavage of 0.07.
With CCGCCUAACACUGCCAAUGCCGGUCCCAAGCCCGGAUAGAAGUGGAGGGGGUGG [A39G C52U] the self-cleavage was 1.04.
Variant CCGCCUAACACUGCCAAUGCCGGUCCCAAGCCCGGAUAGAAGUGGAGGGGGAGG [A39G C52A] has a self-cleavage of 0.97.
Work on CCGCCUAACACUGCCAAUGCCGGUCCCAAGCCCGGAUAGAAGUGGAGGGGGGGG [A39G C52G] yielded a self-cleavage of 0.98.
With CCGCCUAACACUGCCAAUGCCGGUCCCAAGCCCGGAUAGAAAUGGAGGGGGCGG [A39G G42A] the self-cleavage was 0.37.
For CCGCCUAACACUGCCAAUGCCGGUCCCAAGCCCGGAUAGAACUGGAGGGGGCGG [A39G G42C], the self-cleavage was 0.16.
Work on CCGCCUAACACUGCCAAUGCCGGUCCCAAGCCCGGAUAGAAUUGGAGGGGGCGG [A39G G42U] yielded a self-cleavage of 0.08.
With CCGCCUAACACUGCCAAUGCCGGUCCAAAGCCCGGAUAGAAGUGGAGGGGGCGG [A39G C27A] the self-cleavage was 0.09.
CCGCCUAACACUGCCAAUGCCGGUCCGAAGCCCGGAUAGAAGUGGAGGGGGCGG [A39G C27G] gave a self-cleavage of 0.07.
Variant CCGCCUAACACUGCCAAUGCCGGUCCUAAGCCCGGAUAGAAGUGGAGGGGGCGG [A39G C27U] has a self-cleavage of 0.11.
For CCGCCUAACACAGCCAAUGCCGGUCCCAAGCCCGGAUAGAAGUGGAGGGGGCGG [A39G U12A], the self-cleavage was 0.69.
Work on CCGCCUAACACGGCCAAUGCCGGUCCCAAGCCCGGAUAGAAGUGGAGGGGGCGG [A39G U12G] yielded a self-cleavage of 0.28.
In the case of CCGCCUAACACCGCCAAUGCCGGUCCCAAGCCCGGAUAGAAGUGGAGGGGGCGG [A39G U12C], the self-cleavage is reported as 0.19.
For CCGCCUAACACUGCCAAUGCCGGUCCCAAGCCCGGAUAUACGUGGAGGGGGCGG [A39U A41C], the self-cleavage was 0.66.
With CCGCCUAACACUGCCAAUGCCGGUCCCAAGCCCGGAUAGAAGUGGAGGUGGCGG [A39G G49U] the self-cleavage was 0.1.
For CCGCCUAACACUGCCAAUGCCGGUCCCAAGCCCGGAUAGAAGUGGAGGCGGCGG [A39G G49C], the self-cleavage was 0.08.
With CCGCCUAACACUGCCAAUGCCGGUCCCAAGCCCGGAUAGAAGUGGAGGAGGCGG [A39G G49A] the self-cleavage was 0.26.
In the case of CCGCCUAACACUGCCAAUGCCGGUCUCAAGCCCGGAUAGAAGUGGAGGGGGCGG [A39G C26U], the self-cleavage is reported as 0.55.
Variant CCGCCUAACACUGCCAAUGCCGGUCACAAGCCCGGAUAGAAGUGGAGGGGGCGG [A39G C26A] has a self-cleavage of 0.06.
CCGCCUAACACUGCCAAUGCCGGUCGCAAGCCCGGAUAGAAGUGGAGGGGGCGG [A39G C26G] gave a self-cleavage of 0.25.
With CCGCCUAACACUGCCAAUUCCGGUCCCAAGCCCGGAUAGAAGUGGAGGGGGCGG [A39G G19U] the self-cleavage was 0.26.
In the case of CCGCCUAACACUGCCAAUCCCGGUCCCAAGCCCGGAUAGAAGUGGAGGGGGCGG [A39G G19C], the self-cleavage is reported as 0.31.
With CCGCCUAACACUGCCAAUACCGGUCCCAAGCCCGGAUAGAAGUGGAGGGGGCGG [A39G G19A] the self-cleavage was 0.7.
CCGCCUAACACUGCCAAUGCCGGUCCCAAGCCCAGAUAGAAGUGGAGGGGGCGG [A39G G34A] gave a self-cleavage of 0.8.
With CCGCCUAACACUGCCAAUGCCGGUCCCAAGCCCCGAUAGAAGUGGAGGGGGCGG [A39G G34C] the self-cleavage was 0.42.
For CCGCCUAACACUGCCAAUGCCGGUCCCAAGCCCUGAUAGAAGUGGAGGGGGCGG [A39G G34U], the self-cleavage was 0.68.
CCGCCUACCACUGCCAAUGCCGGUCCCAAGCCCGGAUAUAAGUGGAGGGGGCGG [A39U A8C] showed a self-cleavage of 0.08.
CCGCCUAUCACUGCCAAUGCCGGUCCCAAGCCCGGAUAUAAGUGGAGGGGGCGG [A39U A8U] showed a self-cleavage of 0.16.
In the case of CCGCCUAGCACUGCCAAUGCCGGUCCCAAGCCCGGAUAUAAGUGGAGGGGGCGG [A39U A8G], the self-cleavage is reported as 0.31.
CCGCCUAACACUCCCAAUGCCGGUCCCAAGCCCGGAUAGAAGUGGAGGGGGCGG [A39G G13C] gave a self-cleavage of 0.03.
Variant CCGCCUAACACUUCCAAUGCCGGUCCCAAGCCCGGAUAGAAGUGGAGGGGGCGG [A39G G13U] has a self-cleavage of 0.03.
In the case of CCGCCUAACACUACCAAUGCCGGUCCCAAGCCCGGAUAGAAGUGGAGGGGGCGG [A39G G13A], the self-cleavage is reported as 0.07.
With CCGCCUAACACUGCCAAUGCCGGUCCCAAGCCCGGAUAGAAGUUGAGGGGGCGG [A39G G44U] the self-cleavage was 0.89.
For CCGCCUAACACUGCCAAUGCCGGUCCCAAGCCCGGAUAGAAGUCGAGGGGGCGG [A39G G44C], the self-cleavage was 0.93.
In the case of CCGCCUAACACUGCCAAUGCCGGUCCCAAGCCCGGAUAGAAGUAGAGGGGGCGG [A39G G44A], the self-cleavage is reported as 0.85.
In the case of CCGCCUAACACUGCCAAUGCCGGUCCCAAGCCCGGAUAGAAGUGGAGGGGGCGC [A39G G54C], the self-cleavage is reported as 0.76.
With CCGCCUAACACUGCCAAUGCCGGUCCCAAGCCCGGAUAGAAGUGGAGGGGGCGU [A39G G54U] the self-cleavage was 0.8.
Variant CCGCCUAACACUGCCAAUGCCGGUCCCAAGCCCGGAUAGAAGUGGAGGGGGCGA [A39G G54A] has a self-cleavage of 0.79.
Work on CCGCCUAACACUGCCAAUGCCGGUCCCAAGCCCGGAUAGAAGAGGAGGGGGCGG [A39G U43A] yielded a self-cleavage of 0.8.
CCGCCUAACACUGCCAAUGCCGGUCCCAAGCCCGGAUAGAAGCGGAGGGGGCGG [A39G U43C] showed a self-cleavage of 0.24.
For CCGCCUAACACUGCCAAUGCCGGUCCCAAGCCCGGAUAGAAGGGGAGGGGGCGG [A39G U43G], the self-cleavage was 0.36.
CCGCCUAACACUGCCAAUGCCAGUCCCAAGCCCGGAUAGAAGUGGAGGGGGCGG [A39G G22A] gave a self-cleavage of 0.95.
For CCGCCUAACACUGCCAAUGCCUGUCCCAAGCCCGGAUAGAAGUGGAGGGGGCGG [A39G G22U], the self-cleavage was 0.26.
CCGCCUAACACUGCCAAUGCCCGUCCCAAGCCCGGAUAGAAGUGGAGGGGGCGG [A39G G22C] gave a self-cleavage of 0.08.
For CCGCCUAACACUGCCAAUGCCGGUCCCAAGCCGGGAUAGAAGUGGAGGGGGCGG [A39G C33G], the self-cleavage was 0.07.
In the case of CCGCCUAACACUGCCAAUGCCGGUCCCAAGCCUGGAUAGAAGUGGAGGGGGCGG [A39G C33U], the self-cleavage is reported as 0.63.
